Compound activity as filed in PubChem BioAssay.
Compounds with a hit are over-represented: about 5.9% of the library has one in this group of screens.
T cruzi growth-1 – T. cruzi intracellular proliferation inhibitors, primary screen, cell-based, beta-gal Tulahuen parasites, NIH3T3 host, luminescence | T. cruzi beta-gal in NIH3T3, GalScreen luminescence, 90 h | 77,000 tested, 5.9% active | inhibition, % at 8.34 µM | AID 624255, 2012;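 active means mean inhibition above about 93%, with at least 55% of replicates each passing it, limit read from the data, passing the limit was not always enough; inconclusive means only one of those two conditions holds; inactive means neither condition holds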
Pf Dd2 growth – P. falciparum Dd2 growth inhibitors, primary screen, SYBR Green fluorescence, single dose replicates. activity change, % at 10 µM. 94,000 tested, 2.3% active. AID 1159554, 2015. 72 h; active compounds read low; in the data active means activity change below about -80%; inconclusive means no clear call, values can overlap the other calls
IDH1 R132H inh – inhibitors of IDH1 R132H reductase, primary screen, biochemical, plate reader, single point; AID 624101, 2012; inhibition, % at 10 µM; diaphorase/resazurin fluorescence, 60 min; 70,000 tested, 0.18% active; in the data active means inhibition above about 34%; inconclusive means no clear call, values can overlap the other calls; inactive means below about 11%;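 further: 0% = DMSO and 100% = no enzyme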
Target sequence (O75874 whole entry R132H): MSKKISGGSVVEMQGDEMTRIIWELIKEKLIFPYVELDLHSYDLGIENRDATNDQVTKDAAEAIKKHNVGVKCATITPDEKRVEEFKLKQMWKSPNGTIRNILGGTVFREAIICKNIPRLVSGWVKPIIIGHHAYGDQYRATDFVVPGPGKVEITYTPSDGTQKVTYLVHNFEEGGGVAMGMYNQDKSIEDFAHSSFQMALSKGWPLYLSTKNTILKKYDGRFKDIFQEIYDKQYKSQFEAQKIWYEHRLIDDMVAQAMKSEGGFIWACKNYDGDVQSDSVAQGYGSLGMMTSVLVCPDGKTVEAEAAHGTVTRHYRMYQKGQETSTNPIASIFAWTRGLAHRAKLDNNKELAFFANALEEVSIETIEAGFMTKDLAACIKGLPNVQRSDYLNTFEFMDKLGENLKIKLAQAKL
GASC1 inh – inhibitors of GASC-1 (KDM4C) histone demethylase, primary screen, biochemical, single concentration HTS; Lysine-specific demethylase 4C (Homo sapiens), Q9H3R0; inhibition, % at 12.5 µM; GST-KDM4C 2-372, H3K9me3 peptide, LANCE TR-FRET; AID 720574, 2013; 96,000 tested, 0.15% active;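 active means mean replicate inhibition above about 25%, with at least 55% of replicates also reaching it, limit read from the data, passing the limit was not always enough; inconclusive means only one of those two conditions met; inactive means neither condition met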
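Compound: one test concentration per compound; Material: GST-GASC-1 enzyme fragment 2-372; Amount: GASC-1 enzyme at 10 nM final in reaction; Also added: H3K9me3 peptide substrate, Fe(II), 2-oxoglutarate; Technique: LANCE TR-FRET; Times: 30 min demethylation and 1 h detection at room temperature.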
T cruzi growth-2 – T. cruzi intracellular proliferation inhibitors, confirmation, cell-based, NIH3T3 host, beta-gal parasite, luminescence, cherry-pick; shares compounds with T cruzi growth-1; T. cruzi beta-gal in NIH3T3, GalScreen luminescence, 90 h; inhibition, % at 8.35 µM; 5,600 tested, 72% active;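 active means mean replicate inhibition above about 95% and at least 55% of replicates individually reaching it, limit read from the data; inconclusive means only one of the two criteria is met; inactive means neither criterion is met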
T cruzi growth-3 – inhibitors of intracellular T. cruzi replication, confirmation, NIH3T3 host cells, beta-gal parasites, cherry-pick, set 2. shares compounds with T cruzi growth-1. T. cruzi beta-gal in NIH3T3, GalScreen luminescence, 90 h. inhibition, % at 2.09 µM. 5,600 tested, 21% active. AID 651740, 2012;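 active means mean inhibition above about 95%, with at least 55% of replicates also reaching it, limit read from the data; inconclusive means meets just one of the two conditions; inactive means meets neither condition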;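 further: plate controls were neutral control median for no effect and positive control median for full effect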
NIH3T3 tox – cytotoxicity in mouse NIH/3T3 fibroblasts, confirmation, cytotoxicity control for T. cruzi proliferation inhibitor project, cell-based, cherry-pick, single point; shares compounds with T cruzi growth-1; NIH/3T3 viability, CellTiter-Glo ATP luminescence, 90 h; cytotoxicity (signal decrease), % at 8.35 µM; 5,600 tested, 14% active; AID 651742, 2012;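 active means mean signal decrease across replicates above about 35% based on untreated-well scatter, with enough replicates individually passing, limit read from the data; inconclusive means no rule stated though some were filed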;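 further: 0% = median of neutral control wells and 100% = median of positive control wells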
3T3 cytotox 2 – NIH/3T3 fibroblast cytotoxicity, confirmation, cytotoxicity control, cell-based, cherry-pick, single point, set 2. shares compounds with T cruzi growth-1. NIH/3T3 viability, CellTiter-Glo ATP luminescence, 90 h. inhibition, % at 24.9 µM. 5,600 tested, 56% active;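 active means mean loss of cell viability signal at or above a set limit, and enough replicates individually reaching it; inconclusive means meets only the mean limit or only the replicate share; inactive means meets neither condition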;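 further: 0% = median of neutral control wells and 100% = median of positive control wells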
Starred values were filed as active, the others as inactive; ? = inconclusive; nt = no result shown; ! = not confirmed by another sample.

SMILES	T cruzi growth-1	Pf Dd2 growth	IDH1 R132H inh	GASC1 inh	T cruzi growth-2	T cruzi growth-3	NIH3T3 tox	3T3 cytotox 2
COc1ccc(S(=O)(=O)N[C@H]2C=C[C@@H](CC(=O)N3CCC(Cc4ccccc4)CC3)O[C@H]2CO)cc1	110*	-37	0	0	59	31	10	70*
Cc1noc(C)c1NC(=O)Nc1ccc2c(c1)C(=O)N(C)[C@H]1CC[C@@H](CC(=O)N[C@H]3CCN(Cc4ccccc4)C3)O[C@H]1CO2	117*	2	nt	1	88	43	-5	-14
N#C[C@@H]1[C@@H](c2ccc(C#CCC3CCCC3)cc2)[C@H](CO)N1C(=O)c1ccccn1	97*	-24	nt	0	?	112*	-1	107*
C/C=C(\C)C(=O)O[C@H]1[C@H](OC(C)=O)[C@@]2(CO)C(CC1(C)C)C1=CCC3[C@@]4(C)CC[C@H](O[C@@H]5O[C@H](C(=O)O)[C@@H](O)[C@H](O[C@@H]6O[C@H](CO)[C@H](O)[C@H](O)[C@H]6O[C@@H]6O[C@@H](C)[C@H](O)[C@@H](O)[C@H]6O)[C@H]5O[C@@H]5O[C@H](CO)[C@@H](O)[C@H](O)[C@H]5O)C(C)(C)C4CC[C@@]3(C)[C@]1(C)C[C@H]2O (stereo not given in full)	nt	nt	3	nt	nt	nt	nt	nt
C[C@@H]1CCCCO[C@@H](CN(C)C(=O)Nc2ccccc2)[C@@H](C)CN([C@H](C)CO)C(=O)c2cc(NS(=O)(=O)c3ccc(Cl)cc3)ccc2O1	48	-7	1	1	nt	nt	nt	nt
C[C@@H]1CCCCO[C@@H](CN(C)Cc2ccc(C(F)(F)F)cc2)[C@H](C)CN([C@@H](C)CO)C(=O)c2cc(NC(=O)Nc3ccc(C(F)(F)F)cc3)ccc2O1	?	-65	nt	0	102*	117*	25	-1
Cc1noc(C)c1S(=O)(=O)N(C)C[C@H]1OCCCC[C@H](C)Oc2ccc(NC(=O)c3ccccc3)cc2C(=O)N([C@H](C)CO)C[C@H]1C	37	-77	nt	-2	nt	nt	nt	nt
C[C@@H]1CN([C@H](C)CO)C(=O)c2cc(NC(=O)Nc3ccccc3)ccc2O[C@@H]1CN(C)Cc1ccc(C(F)(F)F)cc1	29	0	0	-1	nt	nt	nt	nt
CC(C)NC(=O)N1[C@H](CO)[C@H](c2ccc(C#CC3CCCCC3)cc2)[C@@H]1C#N	107*	-32	nt	-1	98*	116*	30	54*
O=C(c1cccc(F)c1)N1CCCCN2[C@@H](CO)[C@H](c3ccc(/C=C/c4ccccc4)cc3)[C@@H]2C1	111*	-12	nt	-1	103*	93	45*	103*
Cc1sc2nc(SCC(=O)N3CCC(c4noc5ccc(F)cc45)CC3)n(-c3ccccc3)c(=O)c2c1C	nt	nt	0	nt	nt	nt	nt	nt
C[C@@H]1CN([C@H](C)CO)S(=O)(=O)c2ccc(C#Cc3ccccc3)cc2O[C@H]1CN(C)C(=O)C1CC1	58	-79	1	-3	nt	nt	nt	nt
C[C@@H]1CN([C@H](C)CO)C(=O)c2cccc(NC(=O)C3CCOCC3)c2O[C@@H]1CN(C)Cc1ccc(C(=O)Nc2ccccc2N)cc1	81	3	nt	-3	nt	nt	nt	nt
COc1ccc(-c2ccc3c(c2)[C@@H]2[C@@H](CCN2S(=O)(=O)c2ccc(OC)cc2)[C@H](CO)N3)cc1	49	-58	nt	1	nt	nt	nt	nt
O=C(C[C@H]1CC[C@H]2[C@@H](COC[C@H](O)CN2Cc2ccc3c(c2)OCO3)O1)Nc1ccc(-c2ccccc2)cc1	104*	-7	nt	0	98*	52	27	57*
Cc1cccc(OC(=O)C(Cc2ccccc2)N2C(=O)C3C4CCC(C4)C3C2=O)c1C (stereo not given)	nt	nt	0	nt	nt	nt	nt	nt
C[C@H](CO)N1C[C@H](C)[C@@H](CN(C)Cc2ccccc2)Oc2cc(C#CC3CC3)ccc2S1(=O)=O	128*	-16	0	11	97*	93	-5	105*
N#C[C@@H]1[C@@H](c2ccc(C#Cc3cccnc3)cc2)[C@@H](CO)N1C(=O)C1CCCCC1	103*	-24	nt	-4	68	23	-10	22
C[C@@H]1CN([C@H](C)CO)C(=O)c2c(c3ccccc3n2C)-c2ccccc2CO[C@H]1CN(C)S(=O)(=O)c1ccccc1	72	-75	nt	-7	nt	nt	nt	nt
COCC(=O)N1[C@H](CO)[C@H](c2ccc(C#CCC3CCCC3)cc2)[C@@H]1C#N	89	-28	0	-1	nt	nt	nt	nt
CN(C)C(=O)c1cccc(-c2ccc3c(c2)[C@@H]2[C@@H](CCN2S(=O)(=O)c2cn(C)cn2)[C@H](CO)N3)c1	?	29	nt	-2	96*	66	-11	-23
O=C(C[C@H]1CC[C@@H](NS(=O)(=O)c2ccc(F)cc2)[C@@H](CO)O1)N1CCc2ccccc2C1	-10	20	0	-1	nt	nt	nt	nt
C[C@H](CO)N1C[C@H](C)[C@@H](CN(C)C(=O)NC2CCCCC2)OCCCC[C@H](C)Oc2ccc(NC(=O)Nc3ccc(F)cc3)cc2C1=O	105*	3	1	0	103*	27	12	24
C[C@H]1CN([C@@H](C)CO)C(=O)Cc2cc(NS(C)(=O)=O)ccc2O[C@@H]1CN(C)Cc1ccc(Cl)c(Cl)c1	70	-32	-3	2	nt	nt	nt	nt
C[C@@H]1CN([C@@H](C)CO)S(=O)(=O)c2ccc(C#CC3CCCC3)cc2O[C@H]1CN(C)C(=O)Cc1ccccc1	nt	?	0	-1	nt	nt	nt	nt
SMILES	T cruzi growth-1	Pf Dd2 growth	IDH1 R132H inh	GASC1 inh	T cruzi growth-2	T cruzi growth-3	NIH3T3 tox	3T3 cytotox 2
CN(C)C(=O)C[C@@H]1C[C@H]2c3cc(NS(=O)(=O)c4ccc(F)cc4)ccc3O[C@H]2[C@@H](CO)O1	?	24	0	8	-15	1	-5	-10
COc1ccccc1NC(=O)N1CCCCN2[C@H](CO)[C@@H](c3ccc(C#Cc4ccccc4)cc3)[C@H]2C1	112*	-73	nt	-2	102*	102*	119*	105*
C[C@@H]1CN([C@H](C)CO)S(=O)(=O)c2ccc(-c3ccccc3F)cc2O[C@H]1CN(C)Cc1ccncc1	116*	-42	0	0	99*	105*	92*	103*
C[C@@H]1CCCCO[C@@H](CN(C)C(=O)Nc2ccccc2)[C@@H](C)CN([C@@H](C)CO)C(=O)c2cc(NS(=O)(=O)c3ccc(Cl)cc3)ccc2O1	118*	-69	nt	-1	104*	40	-12	-5
CCN(C[C@@H]1[C@@H](c2ccc(-c3ccccc3)cc2)[C@H](CO)N1C(C)=O)C(C)=O	?	-10	nt	0	-50	-12	-3	-21
CCCC#Cc1ccc([C@H]2[C@H](CO)N3CCCCN(CC4CC4)C[C@@H]23)cc1	98*	-46	nt	nt	109*	43	?	105*
C[C@H](CO)N1C[C@H](C)[C@H](CN(C)Cc2ccc(C(F)(F)F)cc2)Oc2c(NC(=O)c3ccncc3)cccc2C1=O	?	-13	0	-1	91	92	20	19
C[C@H]1CN([C@@H](C)CO)C(=O)c2cc(NC(=O)CCCCCC(=O)Nc3ccccc3N)ccc2O[C@H]1CN(C)Cc1ccc(C(F)(F)F)cc1	90	-25	nt	1	nt	nt	nt	nt
C[C@@H]1CN([C@H](C)CO)C(=O)c2cccc(NS(=O)(=O)c3cn(C)cn3)c2O[C@@H]1CN(C)C(=O)Nc1ccc(C(F)(F)F)cc1	-84	-9	3	7	nt	nt	nt	nt
